Converted amounts (≈) assume the structure as drawn.
Columns and labels:
L1210 = test: Compound was evaluated for inhibition dose required to inhibit the growth of L1210 cells in culture.; format: functional; conditions: Mus musculus, read-out: ID50 (the source's name)
[1] = Solubility at pH 7.4; format: physicochemical; conditions: buffer
Procedure, shortened: (§1)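 Run at 18 °C in 0.01 M potassium phosphate buffer. A saturated suspension was brought to pH 7.4 with 5 M KOH, held overnight, filtered through 0.22 µm, readjusted and refiltered. For pH 5.0, part of the filtrate was acidified with phosphoric acid and refiltered, then diluted with pH 5.0 buffer if opalescent. Samples were diluted in 0.1 M NaOH and concentration read by UV absorbance at 301.5 nm.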

[2] = Solubility at pH 5; format: physicochemical; conditions: buffer; procedure, shortened: as §1
Thymidylate synthase = Thymidylate synthase (Mus musculus, UniProt P07607); test: Inhibitory concentration of compound to inhibit Thymidylate synthase (TS) in L1210 cells at conc. of 200 uM; format: cell-based
Sequence of Thymidylate synthase (P07607 whole entry): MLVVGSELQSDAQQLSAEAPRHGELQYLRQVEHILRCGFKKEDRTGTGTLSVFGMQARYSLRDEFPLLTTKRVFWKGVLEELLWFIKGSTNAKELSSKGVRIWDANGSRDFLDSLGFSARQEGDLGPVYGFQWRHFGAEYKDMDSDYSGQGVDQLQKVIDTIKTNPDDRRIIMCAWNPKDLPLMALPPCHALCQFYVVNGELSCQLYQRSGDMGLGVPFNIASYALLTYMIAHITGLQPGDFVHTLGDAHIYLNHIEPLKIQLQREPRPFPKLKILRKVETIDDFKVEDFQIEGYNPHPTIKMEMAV
Procedure, shortened: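 Partially purified thymidylate synthase from L1210 leukemia cells; the enzyme assay used (±)-5,10-methylenetetrahydrofolate (5,10-CH2-FH4) cofactor at 200 μM.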

Row | SMILES | IC50 (L1210) [nM] | solubility [1] [µg/mL] | solubility [2] [µg/mL] | IC50 (Thymidylate synthase) [nM]
1 | C#CCN(Cc1ccc2[nH]c(N)nc(=O)c2c1)c1ccc(C(=O)NC(CCC(=O)O)C(=O)O)cc1 (stereo not drawn) | 3400 | 312 (≈ 653 µM) | 8.6 (≈ 18 µM) | –
2 | CCN(Cc1ccc2nc(N)nc(O)c2c1)c1ccc(C(=O)NC(CCC(=O)O)C(=O)O)cc1 (stereo not drawn) | 9000 | – | – | –
3 | CN(Cc1ccc2ncnc(O)c2c1)c1ccc(C(=O)NC(CCC(=O)O)C(=O)O)cc1 (stereo not drawn) | 900 | – | – | 1060
4 | CCN(Cc1ccc2ncnc(O)c2c1)c1ccc(C(=O)NC(CCC(=O)O)C(=O)O)cc1 (stereo not drawn) | 2700 | – | – | –
5 | C=CCN(Cc1ccc2ncnc(O)c2c1)c1ccc(C(=O)NC(CCC(=O)O)C(=O)O)cc1 (stereo not drawn) | 2500 | – | – | 1120

The remaining molecules from weak to strong by IC50 (L1210), led by results:

Row | IC50 (L1210) [nM] | solubility [1] [µg/mL] | solubility [2] [µg/mL] | IC50 (Thymidylate synthase) [nM] | SMILES
6 | 6000 | – | – | 280 | C=CCN(Cc1ccc2nc(N)nc(O)c2c1)c1ccc(C(=O)NC(CCC(=O)O)C(=O)O)cc1 (stereo not drawn)
7 | 4500 | – | – | 360 | CN(Cc1ccc2nc(N)nc(O)c2c1)c1ccc(C(=O)NC(CCC(=O)O)C(=O)O)cc1 (stereo not drawn)
8 | 2700 | – | – | – | Nc1nc(O)c2cc(CNc3ccc(C(=O)NC(CCC(=O)O)C(=O)O)cc3)ccc2n1 (stereo not drawn) [DIDEAZAFOLATE]
9 | 400 | – | – | – | O=C(O)CCC(NC(=O)c1ccc(NCc2ccc3ncnc(O)c3c2)cc1)C(=O)O (stereo not drawn)
10 | 400 | > 107000 | 43 (≈ 93 µM) | – | C#CCN(Cc1ccc2ncnc(O)c2c1)c1ccc(C(=O)NC(CCC(=O)O)C(=O)O)cc1 (stereo not drawn)

— ChEMBL document CHEMBL1124447, “Quinazoline antifolates inhibiting thymidylate synthase: 2-desamino derivatives with enhanced solubility and potency” (J Med Chem, 1989)
